In ChEMBL document CHEMBL4680156, “Discovery of novel pyrido-pyrrolidine hybrid compounds as alpha-glucosidase inhibitors and alternative agent for control of type 1 diabetes” (Eur J Med Chem, 2020):
The source made the active and inactive calls. The calls are words filed in the database; no cut-off is given here.

Legend:
[1] = target: T1, Alpha-mannosidase (Canavalia ensiformis) (UniProt C0HJB3); assay: Inhibition of jack bean alpha-mannosidase at 1 mM using […] as substrate incubated for 10 mins by spectrophotometric method
T1 sequence (whole entry): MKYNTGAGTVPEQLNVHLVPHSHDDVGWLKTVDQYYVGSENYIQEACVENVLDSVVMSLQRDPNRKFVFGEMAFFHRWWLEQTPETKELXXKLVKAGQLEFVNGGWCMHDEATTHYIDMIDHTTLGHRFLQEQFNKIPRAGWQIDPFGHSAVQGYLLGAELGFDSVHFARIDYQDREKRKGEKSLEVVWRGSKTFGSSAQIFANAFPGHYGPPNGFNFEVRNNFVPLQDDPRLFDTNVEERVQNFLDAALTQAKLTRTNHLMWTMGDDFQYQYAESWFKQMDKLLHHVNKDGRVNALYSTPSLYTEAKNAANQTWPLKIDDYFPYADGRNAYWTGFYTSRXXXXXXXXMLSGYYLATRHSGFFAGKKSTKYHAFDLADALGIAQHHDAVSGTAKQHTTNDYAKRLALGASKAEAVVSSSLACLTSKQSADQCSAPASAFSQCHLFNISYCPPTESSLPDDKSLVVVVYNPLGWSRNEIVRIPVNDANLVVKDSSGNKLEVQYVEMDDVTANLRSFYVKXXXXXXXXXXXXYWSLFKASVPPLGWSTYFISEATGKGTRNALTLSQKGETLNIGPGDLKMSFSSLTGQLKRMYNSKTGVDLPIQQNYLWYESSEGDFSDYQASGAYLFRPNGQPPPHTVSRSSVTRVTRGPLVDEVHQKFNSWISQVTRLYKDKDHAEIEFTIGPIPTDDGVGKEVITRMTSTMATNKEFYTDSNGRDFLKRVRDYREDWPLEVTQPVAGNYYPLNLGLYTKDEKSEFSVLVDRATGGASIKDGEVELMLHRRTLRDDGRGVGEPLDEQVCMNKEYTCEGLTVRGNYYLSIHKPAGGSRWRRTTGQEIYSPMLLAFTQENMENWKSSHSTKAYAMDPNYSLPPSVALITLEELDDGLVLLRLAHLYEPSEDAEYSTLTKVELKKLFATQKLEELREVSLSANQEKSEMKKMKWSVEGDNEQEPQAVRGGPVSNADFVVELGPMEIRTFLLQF

[2] = target: T2, Tissue alpha-L-fucosidase (Bos taurus) (UniProt Q2KIM0); assay: Inhibition of bovine kidney alpha-fucosidase at 1 mM using […] as substrate incubated for 10 mins by spectrophotometric method
T2 sequence (whole entry): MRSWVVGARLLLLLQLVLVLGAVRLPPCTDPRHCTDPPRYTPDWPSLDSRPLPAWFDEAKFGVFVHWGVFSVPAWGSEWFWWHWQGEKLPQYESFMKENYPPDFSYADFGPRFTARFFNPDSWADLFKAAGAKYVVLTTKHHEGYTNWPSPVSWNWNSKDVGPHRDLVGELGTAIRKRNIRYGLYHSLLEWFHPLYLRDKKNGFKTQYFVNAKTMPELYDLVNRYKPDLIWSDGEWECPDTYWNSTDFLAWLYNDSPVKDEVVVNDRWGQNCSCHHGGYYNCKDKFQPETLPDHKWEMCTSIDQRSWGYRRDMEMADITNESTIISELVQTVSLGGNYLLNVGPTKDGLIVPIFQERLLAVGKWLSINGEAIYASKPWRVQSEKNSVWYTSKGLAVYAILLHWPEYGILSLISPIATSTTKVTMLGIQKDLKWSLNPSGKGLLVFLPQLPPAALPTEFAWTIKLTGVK

[3] = Inhibition of Saccharomyces cerevisiae alpha-glucosidase using PNPG as substrate incubated for 10 mins by spectrophotometric method
[4] = Inhibition of Saccharomyces cerevisiae alpha-glucosidase using maltose as substrate preincubated for 5 mins followed by substrate addition and measured after 15 mins by LC-TQ-MS/MS analysis
[5] = target: T3, Tissue alpha-L-fucosidase (Bos taurus, UniProt Q2KIM0); assay: Inhibition of bovine kidney alpha-fucosidase using […] as substrate incubated for 10 mins by spectrophotometric method
T3 sequence (Q2KIM0 whole entry): T2 sequence (whole entry)

Saccharomyces cerevisiae = assay: Inhibition of Saccharomyces cerevisiae alpha-glucosidase at 1 mM using PNPG as substrate incubated for 10 mins by spectrophotometric method
Alpha-mannosidase = target: T4, Alpha-mannosidase (Canavalia ensiformis, UniProt C0HJB3); assay: Inhibition of jack bean alpha-mannosidase using […] as substrate incubated for 10 mins by spectrophotometric method
T4 sequence (C0HJB3 whole entry): T1 sequence (whole entry)

Maltase-glucoamylase = Maltase-glucoamylase (Homo sapiens, UniProt O43451); assay: Inhibition of alpha-glucosidase (unknown origin) using sucrose as substrate incubated for 30 mins
Sequence of Maltase-glucoamylase (O43451 whole entry): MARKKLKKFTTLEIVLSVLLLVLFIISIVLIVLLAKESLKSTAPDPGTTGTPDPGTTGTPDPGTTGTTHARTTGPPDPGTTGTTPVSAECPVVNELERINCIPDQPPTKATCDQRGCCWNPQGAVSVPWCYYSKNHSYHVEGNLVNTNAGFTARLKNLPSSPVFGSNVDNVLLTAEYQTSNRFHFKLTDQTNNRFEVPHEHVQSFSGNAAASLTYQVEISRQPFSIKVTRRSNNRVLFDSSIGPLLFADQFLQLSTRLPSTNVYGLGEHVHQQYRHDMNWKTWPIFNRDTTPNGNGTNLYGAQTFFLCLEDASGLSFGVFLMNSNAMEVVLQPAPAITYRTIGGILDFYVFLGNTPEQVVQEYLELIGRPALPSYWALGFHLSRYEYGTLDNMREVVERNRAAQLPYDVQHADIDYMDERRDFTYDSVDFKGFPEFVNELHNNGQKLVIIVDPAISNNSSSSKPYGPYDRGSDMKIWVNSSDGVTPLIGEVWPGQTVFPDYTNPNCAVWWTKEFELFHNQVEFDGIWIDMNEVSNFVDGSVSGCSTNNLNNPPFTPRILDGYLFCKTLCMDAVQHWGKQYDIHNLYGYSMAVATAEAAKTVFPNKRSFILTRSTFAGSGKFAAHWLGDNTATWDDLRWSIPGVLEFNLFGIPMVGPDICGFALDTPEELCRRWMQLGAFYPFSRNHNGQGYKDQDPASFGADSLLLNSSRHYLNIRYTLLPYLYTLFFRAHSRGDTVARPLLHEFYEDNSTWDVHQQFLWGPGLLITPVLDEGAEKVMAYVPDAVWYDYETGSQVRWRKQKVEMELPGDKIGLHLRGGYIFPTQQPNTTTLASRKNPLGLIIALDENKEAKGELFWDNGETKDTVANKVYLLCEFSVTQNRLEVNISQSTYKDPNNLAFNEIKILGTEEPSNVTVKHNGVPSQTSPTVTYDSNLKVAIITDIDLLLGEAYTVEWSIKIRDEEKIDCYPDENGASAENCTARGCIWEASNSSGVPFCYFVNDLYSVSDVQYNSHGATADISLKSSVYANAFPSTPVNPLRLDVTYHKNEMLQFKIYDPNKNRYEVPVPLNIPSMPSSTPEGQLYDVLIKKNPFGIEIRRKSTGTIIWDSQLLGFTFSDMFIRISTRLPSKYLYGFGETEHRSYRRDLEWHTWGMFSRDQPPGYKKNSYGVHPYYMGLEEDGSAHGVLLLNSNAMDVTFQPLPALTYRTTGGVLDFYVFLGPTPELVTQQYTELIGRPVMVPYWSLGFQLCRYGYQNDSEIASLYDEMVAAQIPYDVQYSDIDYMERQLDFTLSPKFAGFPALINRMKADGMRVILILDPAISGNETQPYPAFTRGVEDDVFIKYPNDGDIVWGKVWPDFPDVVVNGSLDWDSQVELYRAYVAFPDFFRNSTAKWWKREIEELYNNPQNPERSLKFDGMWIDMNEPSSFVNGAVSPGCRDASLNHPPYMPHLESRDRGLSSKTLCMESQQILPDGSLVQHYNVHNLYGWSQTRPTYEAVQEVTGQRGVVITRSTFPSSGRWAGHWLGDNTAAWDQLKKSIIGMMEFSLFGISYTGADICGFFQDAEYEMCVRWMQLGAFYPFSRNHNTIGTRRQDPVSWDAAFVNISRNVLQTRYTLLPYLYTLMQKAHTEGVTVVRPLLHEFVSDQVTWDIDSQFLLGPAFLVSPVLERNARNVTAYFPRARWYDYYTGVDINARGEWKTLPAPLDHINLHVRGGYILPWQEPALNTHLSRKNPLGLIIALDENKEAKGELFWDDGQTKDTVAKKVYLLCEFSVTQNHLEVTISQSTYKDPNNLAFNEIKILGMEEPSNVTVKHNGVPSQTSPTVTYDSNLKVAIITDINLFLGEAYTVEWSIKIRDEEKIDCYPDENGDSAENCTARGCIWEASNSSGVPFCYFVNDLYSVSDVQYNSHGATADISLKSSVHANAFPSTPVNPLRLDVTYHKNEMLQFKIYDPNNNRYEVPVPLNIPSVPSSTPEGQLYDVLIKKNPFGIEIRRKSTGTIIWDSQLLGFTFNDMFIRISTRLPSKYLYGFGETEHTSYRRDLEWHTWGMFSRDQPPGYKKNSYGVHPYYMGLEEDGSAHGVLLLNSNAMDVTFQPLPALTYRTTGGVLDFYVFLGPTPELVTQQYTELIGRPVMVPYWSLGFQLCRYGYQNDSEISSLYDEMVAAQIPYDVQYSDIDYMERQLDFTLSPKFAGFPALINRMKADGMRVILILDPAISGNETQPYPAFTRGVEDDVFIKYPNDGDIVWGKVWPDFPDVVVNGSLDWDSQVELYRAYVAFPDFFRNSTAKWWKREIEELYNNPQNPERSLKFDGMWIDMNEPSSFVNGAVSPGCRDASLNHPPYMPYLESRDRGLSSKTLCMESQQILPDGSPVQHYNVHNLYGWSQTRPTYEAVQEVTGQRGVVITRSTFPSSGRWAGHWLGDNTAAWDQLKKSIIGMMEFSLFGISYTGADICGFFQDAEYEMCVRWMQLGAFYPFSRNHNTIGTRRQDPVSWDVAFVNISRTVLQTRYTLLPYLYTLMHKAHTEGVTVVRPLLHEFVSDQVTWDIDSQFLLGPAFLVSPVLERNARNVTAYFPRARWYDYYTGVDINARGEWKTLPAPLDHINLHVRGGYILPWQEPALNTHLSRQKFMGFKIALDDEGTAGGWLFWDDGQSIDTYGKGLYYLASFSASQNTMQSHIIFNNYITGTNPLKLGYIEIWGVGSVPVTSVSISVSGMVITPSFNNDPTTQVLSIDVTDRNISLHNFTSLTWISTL

[6] = Inhibition of Saccharomyces cerevisiae alpha-glucosidase assessed as reduction in p-nitrophenol liberation using PNPG as substrate preincubated with substrate for 5 mins followed by incubation with enzyme for 5 mins
[7] = Inhibition of rice alpha-glucosidase; design: species or system Oryza sativa
[8] = Inhibition of fungi maltase
Method in brief: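 Yeast α-glucosidase, 0.1 IU per well, was added to 2 mM 4-nitrophenyl α-D-glucopyranoside in 10 mM potassium phosphate pH 7.2, with compound from DMSO at 2–10 μM. Plates ran 10 min at 37 °C and were read at 430 nm. Inhibition was calculated against a buffer control, and IC50 came from three independent assays run in triplicate.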

[9] = Toxicity in STZ-treated diabetic Sprague-Dawley rat model assessed as decrease in body weight at 60 mg/kg, po administered once daily for 28 days; format: organism-based; conditions: in vivo, 672 h, time 28 day
Method in brief: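 Male Sprague-Dawley rats (250–320 g, 8–10 weeks) were made diabetic with a single STZ dose (70 mg/kg ip in 0.1 mmol/L citrate buffer, pH 4.5). Random glucose above 125 mg/dl defined diabetes. Dosing was 60 mg/kg in 0.5% saline by gastric gavage once daily for 4 weeks, n=6 per group, with vehicle controls. Body weight was recorded before and after treatment; mean ± SD, 2-way ANOVA.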

Rattus norvegicus [10] = assay: Antidiabetic activity against STZ-induced type 1 diabetic Sprague-Dawley rat model assessed as decrease in fasting blood glucose level at 60 mg/kg, po administered once daily for 28 days; format: functional, organism-based; conditions: time 28.0 day
Method in brief: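 Male Sprague-Dawley rats (250–320 g, 8–10 weeks) were given STZ 70 mg/kg ip once in 0.1 mmol/L citrate buffer, pH 4.5. Rats with random glucose >125 mg/dl at 4 days were counted diabetic. Dosing was 60 mg/kg in 0.5% saline by gavage once daily for 4 weeks, n=6 per group. After a 6 h fast, tail blood glucose was read by glucometer. Data are mean ± SD; 2-way ANOVA.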

Rattus norvegicus [11] = assay: Decrease in post prandial glucose level in type 1 diabetic Sprague-Dawley rat model at 60 mg/kg, po administered once daily for 28 days; conditions: time 28.0 day
[12] = Inhibition of Saccharomyces cerevisiae alpha-glucosidase assessed as reduction in p-nitrophenol release using p-nitrophenyl glycoside as substrate by spectrophotometric analysis
[13] = Inhibition of Wistar rat intestinal maltase assessed as reduction in released D-glucose level using maltose as substrate by colorimetric assay; format: tissue-based, Intestine

Row | Structure (SMILES) | inhibition [1] | inhibition [2] | IC50 [3] | IC50 [5] | IC50 (Alpha-mannosidase) | other results
1 | Cc1cc2c(c(=O)[nH]1)C(=O)O/C2=C\c1ccc(CO)n1-c1ccc(F)cc1 | < 50% | < 50% | 20.7 µM |  |  | 
2 | O=C(O)c1cc(O)c2c(c1)C(=O)c1cccc(O)c1C2=O [RHEIN] | < 50% |  | 26.4 µM | 32 µM |  | IC50 [4]: 5.68 µM
3 | Cc1cc2c(c(=O)[nH]1)C(=O)O/C2=C\c1ccc(CO)n1-c1ccccc1C | < 50% | < 50% |  |  |  | inhibition (Saccharomyces cerevisiae): < 50%
4 | Cc1ccc(S(=O)(=O)Nc2cccc(C(=O)/C=C/c3ccc(O)c(O)c3)c2)cc1 |  |  | 82.7 µM | 91 µM | 105 µM | 
5 | O=C1c2cccc(O)c2C(=O)c2c(O)cc(CO)cc21 [ALOE-EMODIN] | < 50% |  | 26.4 µM | 32 µM |  | IC50 [4]: 4.56 µM
6 | Cc1ccc(S(=O)(=O)Nc2cccc(C(=O)/C=C/c3ccc(O)cc3)c2)cc1 |  |  | 82.7 µM | 91 µM | 105 µM | 
7 | Cc1cc2c(c(=O)[nH]1)C(=O)O/C2=C\c1ccc(CO)n1-c1ccc(O)cc1 | < 50% |  | 33.3 µM | 21.7 µM |  | 
8 | O=C1Nc2cc(Cl)ccc2/C1=C/c1ccc(O)c(O)c1 |  |  | 15 µM | 65 µM | 28 µM | 
9 | C=CC(C)(C)c1c2c(c(O)c3c(=O)c4ccc(O)c(O)c4oc13)C=CC(C)(C)O2 [MACLURAXANTHONE] | < 50% | < 50% | 62.3 µM |  |  | 
10 | COc1ccc([C@@H]2N[C@@H](CO)[C@H](O)[C@H]2O)cc1O [L-RADICAMINE A] |  |  | 25.2 µM | 41 µM | 28 µM | IC50 (Maltase-glucoamylase): 6.7 µM
11 | Cc1cc2c(c(=O)[nH]1)C(=O)O/C2=C\c1ccc(CO)n1CCc1ccccc1 | < 50% | < 50% |  |  |  | inhibition (Saccharomyces cerevisiae): < 50%
12 | C#CCn1c(/C=C2\OC(=O)c3c2cc(C)[nH]c3=O)ccc1CO | < 50% | < 50% |  |  |  | inhibition (Saccharomyces cerevisiae): < 50%
13 | O=C1Nc2cc(Cl)ccc2/C1=C/c1ccccc1[N+](=O)[O-] |  |  | 15 µM | 65 µM | 28 µM | 
14 | O=c1c(-c2ccc(O)cc2)coc2cc(O)cc(O)c12 [GENISTEIN] |  |  | 81 µM | 54 µM | 49 µM | IC50 [6]: 7 µM
15 | C=CC(C)(C)c1c(O)cc2oc3c(CC=C(C)C)c(O)c(O)cc3c(=O)c2c1O [CUDRAXANTHONE L] | < 50% | < 50% | 62.3 µM |  |  | 
16 | O=c1c2cc(O)c(O)cc2oc2cc(O)cc(O)c12 | < 50% | < 50% | 62.3 µM |  |  | 
17 | OC[C@@H]1[C@@H](O)[C@H](O)[C@H]2[C@H](O)[C@@H](O)CN21 [CASUARINE] |  |  | 41.1 µM | 82 µM | 51 µM | IC50 [7]: 1200 nM; IC50 [8]: 700 nM
18 | Cc1cc2c(c(=O)[nH]1)C(=O)O/C2=C\c1ccc(CO)n1-c1ccccc1 |  |  | 27.4 µM | 38.4 µM | 61.4 µM | 

Row | Structure (SMILES) | inhibition [1] | inhibition [2] | IC50 [3] | IC50 [5] | IC50 (Alpha-mannosidase) | other results
19 | C[C@H]1O[C@H](O[C@H]2[C@H](O)[C@@H](O)[C@@H](O[C@H]3[C@H](O)[C@@H](O)C(O)O[C@@H]3CO)O[C@@H]2CO)[C@H](O)[C@@H](O)[C@@H]1N[C@H]1C=C(CO)[C@@H](O)[C@H](O)[C@H]1O (stereo partly specified) [ACARBOSE] |  |  | 2.1 µM |  |  | Activity [9]: Non-Toxic; Activity (Rattus norvegicus [10]): Active; inhibition (Rattus norvegicus [11]): inactive
20 | OC[C@@H]1N[C@@H](c2ccc(O)cc2)[C@H](O)[C@H]1O |  |  | 25.2 µM | 41 µM | 28 µM | IC50 (Maltase-glucoamylase): 9.3 µM
21 | C=CCn1c(/C=C2\OC(=O)c3c2cc(C)[nH]c3=O)ccc1CO | < 50% | < 50% |  |  |  | inhibition (Saccharomyces cerevisiae): < 50%
22 | OC[C@H]1NC[C@@H](O)[C@@H]1O | < 50% |  | 58 µM |  |  | IC50 [12]: 150 nM; IC50 [13]: 5.8 µM
23 | CC(C)=CCc1cc(C(=O)/C=C/c2ccc(O)c(O)c2)c(O)cc1O [BROUSSOCHALCONE A] | < 50% | < 50% | 101 µM |  |  | 
24 | Cc1ccc(S(=O)(=O)Nc2ccc(C(=O)/C=C/c3ccc(O)cc3)cc2)cc1 |  |  | 82.7 µM | 91 µM | 105 µM | 
25 | CC(C)c1ccc(/C=C2\C(=O)Nc3cc(Cl)ccc32)cc1 |  |  | 15 µM | 65 µM | 28 µM | 
26 | COc1cc(O)c2c(c1)C(=O)c1cc(C)cc(O)c1C2=O [PHYSCION] | < 50% |  | 26.4 µM | 32 µM |  | IC50 [4]: 5.32 µM
27 | Cc1cc2c(c(=O)[nH]1)C(=O)O/C2=C\c1ccc(CO)n1-c1ccc(Cl)cc1 | < 50% | < 50% | 21.9 µM |  |  | 
28 | Cc1cc2c(c(=O)[nH]1)C(=O)O/C2=C\c1ccc(CO)n1Cc1ccccc1 |  |  | 20.8 µM | 51.1 µM | 92.3 µM | 
29 | Cc1ccc(S(=O)(=O)Nc2ccc(C(=O)/C=C/c3ccc(O)c(O)c3)cc2)cc1 |  |  | 82.7 µM | 91 µM | 105 µM | 
30 | OCc1ccc2n1C[C@@H](c1ccc(O)cc1)OC2 |  |  | 5.01 µM | 21 µM | 14 µM | 
31 | Cc1cc2c(c(=O)[nH]1)C(=O)O/C2=C\c1ccc(CO)n1CCc1c[nH]c2ccccc12 | < 50% |  | 4.4 µM | 12.9 µM |  | 
32 | Cc1cc(O)c2c(c1)C(=O)c1cc(O)cc(O)c1C2=O [EMODIN] | < 50% |  | 26.4 µM | 32 µM |  | IC50 [4]: 4.12 µM
33 | O=C(N/N=C/c1ccc(Cl)cc1)c1ccc(-c2nc3ccccc3s2)cc1 |  | < 50% | 20.5 µM |  | 15 µM | 
34 | CC(C)=CCc1cc(-c2oc3cc(O)c(CC=C(C)C)c(O)c3c(=O)c2O)cc(O)c1O [BROUSSONOL E] | < 50% |  | 85.9 µM | 89 µM |  | 
35 | Oc1cc(O)cc(/C=C/c2cc(O)c(O)c(O)c2)c1 | < 50% | < 50% | 31.1 µM |  |  | 
